We go through three compounds from publication PMC11865470 (Communications Biology, 2025).

What all share (format): cell-based
For test [1], the target named is T1, mOtop1 channels co-expressed in HEK293 cells (Mus musculus, UniProt Q80VM9).
T1 sequence (Q80VM9 1-600): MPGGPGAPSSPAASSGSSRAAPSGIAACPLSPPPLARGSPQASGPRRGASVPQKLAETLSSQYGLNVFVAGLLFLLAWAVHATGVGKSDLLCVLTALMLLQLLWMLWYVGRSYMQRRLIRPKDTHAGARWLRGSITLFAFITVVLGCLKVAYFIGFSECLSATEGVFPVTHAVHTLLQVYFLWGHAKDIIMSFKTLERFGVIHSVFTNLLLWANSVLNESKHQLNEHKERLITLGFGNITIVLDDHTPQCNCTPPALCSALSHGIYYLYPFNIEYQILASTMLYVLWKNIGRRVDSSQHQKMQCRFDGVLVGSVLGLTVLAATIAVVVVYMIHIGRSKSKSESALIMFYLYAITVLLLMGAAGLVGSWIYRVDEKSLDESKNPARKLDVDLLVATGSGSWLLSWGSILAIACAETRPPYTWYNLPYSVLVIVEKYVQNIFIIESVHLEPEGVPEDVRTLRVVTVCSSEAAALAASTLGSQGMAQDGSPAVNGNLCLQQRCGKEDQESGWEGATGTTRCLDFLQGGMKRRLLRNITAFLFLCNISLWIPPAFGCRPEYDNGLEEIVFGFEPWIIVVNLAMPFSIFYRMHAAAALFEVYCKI
Nature of the test: live cell intracellular pH imaging. The note with it: 10 μM; for effect on intracellular pH changes mediated by mOtop1, acidification: extracellular pH 6.0/5.0; for effect on intracellular pH changes mediated by mOtop1, alkalinization: extracellular pH 8.5. In outline: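 HEK293 cells were electroporated (180 V, 25 ms) with pHmScarlet-mTurquise2, with or without mOtop1, and imaged 24 h later. Cells sat in pH 7.4 solution (mM: 140 KCl, 10 NaCl, 1 MgCl2, 20 HEPES), then were shifted to pH 8.5 (Tris), 6.0 (MES) or 5.0 (HomoPIPES). Test compound was 10 μM in the stimulus solution, with acetic acid pH 5.0 as positive control. FpHmScarlet/FmTurquise2 ratio read every 2 s.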

Test [2] addresses T2, mOtop1/R554A (Mus musculus, UniProt Q80VM9, R554A).
T2 sequence (Q80VM9 1-600 R554A): T1 sequence (Q80VM9 1-600) with R554A
Nature of the test: patch-clamp, mOtop1 mutant. The following applies: for effect of mutating R554 on the compound's action on Otop1: Fig 5I, J. For orientation: The patch-clamp technique gives a direct electrical read-out from membranes.

Test [3] concerns the target T3, Kir4.1 (Homo sapiens, UniProt P78508).
T3 sequence (P78508 1-379): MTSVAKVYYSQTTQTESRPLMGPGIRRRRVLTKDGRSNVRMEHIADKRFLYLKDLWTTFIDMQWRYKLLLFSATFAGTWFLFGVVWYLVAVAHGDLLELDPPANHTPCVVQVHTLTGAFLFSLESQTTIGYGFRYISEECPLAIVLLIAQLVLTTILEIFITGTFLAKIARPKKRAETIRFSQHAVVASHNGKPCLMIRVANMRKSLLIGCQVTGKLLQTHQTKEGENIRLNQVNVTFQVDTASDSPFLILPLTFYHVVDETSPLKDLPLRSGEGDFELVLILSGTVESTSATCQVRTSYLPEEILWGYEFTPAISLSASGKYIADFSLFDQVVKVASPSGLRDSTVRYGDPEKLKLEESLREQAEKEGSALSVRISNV
Nature of the test: whole-cell patch-clamp, off-target channel, 10 μM compound. The following applies: vs 0.1% DMSO. In outline:
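Kir channels in transfected HEK293T cells, whole-cell. Pipette (mM): 135 KCl, 2 MgCl2, 10 HEPES, 1 EGTA, 4 Na2-ATP, pH 7.3. Bath (mM): 135 NaCl, 5 KCl, 1.5 CaCl2, 1 MgCl2, 10 HEPES, 10 glucose, pH 7.4. 0.1% DMSO bath applied before 10 μM test compound. Inhibition ratios compared by unpaired t-test, n = 5.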

The target of test [4] is T4, KV3.1 (Mus musculus, UniProt P15388).
T4 sequence (P15388 1-585 isoform P15388-3): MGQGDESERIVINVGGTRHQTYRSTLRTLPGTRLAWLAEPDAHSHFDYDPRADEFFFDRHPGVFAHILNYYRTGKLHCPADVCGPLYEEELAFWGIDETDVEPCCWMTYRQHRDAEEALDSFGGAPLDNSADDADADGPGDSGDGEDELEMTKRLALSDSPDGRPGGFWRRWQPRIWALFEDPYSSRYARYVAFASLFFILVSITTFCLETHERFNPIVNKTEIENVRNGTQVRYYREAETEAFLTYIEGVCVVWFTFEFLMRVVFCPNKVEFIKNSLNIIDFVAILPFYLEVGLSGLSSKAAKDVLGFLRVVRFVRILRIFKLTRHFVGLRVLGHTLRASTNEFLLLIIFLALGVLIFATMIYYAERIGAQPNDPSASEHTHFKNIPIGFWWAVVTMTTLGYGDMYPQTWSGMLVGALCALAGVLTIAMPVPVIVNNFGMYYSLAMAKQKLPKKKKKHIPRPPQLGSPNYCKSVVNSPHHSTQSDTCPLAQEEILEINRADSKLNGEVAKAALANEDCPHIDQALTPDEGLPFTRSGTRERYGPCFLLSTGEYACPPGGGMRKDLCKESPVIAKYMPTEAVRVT
Nature of the test: whole-cell patch-clamp, off-target channel, 10 μM compound. The following applies: for sensitivity of channel to compound: vs 0.1% DMSO. In outline: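 KV channels in transiently transfected HEK293T cells, whole-cell. Pipette (mM): 140 KCl, 2.5 MgCl2, 11 EGTA, 10 HEPES, pH 7.4. Bath (mM): 145 NaCl, 2.8 KCl, 2 CaCl2, 1 MgCl2, 10 glucose, 10 HEPES, pH 7.4. 0.1% DMSO bath applied, then 10 μM test compound. DMSO vs compound inhibition ratio compared by unpaired t-test, n = 5.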

Each structure is given as a SMILES string. Positions count from the first letter of the chain named. Entries after “also recorded” stand apart in the source; their conditions may differ.

For the compound `CC(C)c1noc2ncc(C(=O)c3ccccc3O)cc12` [HIMOP, (2-hydroxyphenyl)-(3-propan-2-yl-5-isoxazolo[5,4-b]pyridinyl)methanone], in test [1], the “effect on intracellular pH changes mediated by mOtop1, acidification” value was “increases intracellular pH changes” and the “effect on intracellular pH changes mediated by mOtop1, alkalinization” value is recorded as “small but statistically significant increase in pHi; also recorded: increases intracellular pH changes; also recorded: slightly but significantly enhance”. In test [2], the “effect of mutating R554 on the compound's action on Otop1” value is on record as “did not affect”. Also, the “sensitivity of channel to compound” value in test [3] is on record as “completely resistant”. Besides, the “sensitivity of channel to compound” value in test [4] is recorded as “completely resistant”.
Regarding `Cc1ccc(C(=O)Nc2ccc3ccccc3c2)o1` [MFaN, 5-methyl-N-2-naphthyl-2-furamide], in test [1], the “effect on intracellular pH changes mediated by mOtop1, acidification” value is “increases intracellular pH changes” and the “effect on intracellular pH changes mediated by mOtop1, alkalinization” value was “no effect”. Besides, the “response of mutant to MFaN” value in test [2] (10 μM, pH 5.5) is listed as “entirely unresponsive; also recorded: completely abolished”. Besides, the “response of mutant to MFaN” value in test [2] (pHs of 4.5, 5.0, and 6.0) is given as “completely unresponsive”. Further, the “sensitivity of channel to compound” value in test [3] is recorded as “completely resistant”. Further, the inhibition ratio in test [4] is reported as 15.2%.
In the case of `Cc1cc(NC(=O)c2ccc(Br)o2)ccc1NC(=O)c1ccco1` [B2FAMP, 5-Bromo-N-[4-(2-furoylamino)-3-methylphenyl]-2-furamide], the “effect on intracellular pH changes mediated by mOtop1, acidification” value in test [1] is given as “increases intracellular pH changes”. Further, the “effect on intracellular pH changes mediated by mOtop1, alkalinization” value in test [1] is “no effect”. For the same compound, the “effect of mutating R554 on the compound's action on Otop1” value in test [2] is “only partially reduced”. The “sensitivity of channel to compound” value in test [3] and in test [4] was “completely resistant” throughout.
